Results: the M2OR odorant receptor database
Changes are numbered by the printed parent chain.

What was measured:
Conditions in all cases: stereoisomer not certain
OR1G1 (Homo sapiens) = target: T1, OR1G1 (Homo sapiens) (UniProt P47890)
T1 sequence (whole entry): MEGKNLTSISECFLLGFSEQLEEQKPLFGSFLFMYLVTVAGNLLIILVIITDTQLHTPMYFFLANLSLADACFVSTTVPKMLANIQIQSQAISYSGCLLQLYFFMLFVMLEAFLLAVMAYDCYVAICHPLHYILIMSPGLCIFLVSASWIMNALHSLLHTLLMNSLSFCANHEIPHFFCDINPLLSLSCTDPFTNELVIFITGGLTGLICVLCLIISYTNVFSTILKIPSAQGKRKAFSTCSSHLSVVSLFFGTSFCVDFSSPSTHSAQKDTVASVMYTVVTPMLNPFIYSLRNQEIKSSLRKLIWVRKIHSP
Outline: (§1)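 Assay methods differ from source to source, frequently being transient luciferase assays in mammalian cell lines. For each receptor–molecule pair, the label responsive (active) applies when the original authors judged the measured signal statistically different from baseline, and non-responsive (inactive) applies otherwise.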

OR1F12P (Homo sapiens) = target: T2, OR1F12P (Homo sapiens) (UniProt Q8NHA8)
T2 sequence (whole entry): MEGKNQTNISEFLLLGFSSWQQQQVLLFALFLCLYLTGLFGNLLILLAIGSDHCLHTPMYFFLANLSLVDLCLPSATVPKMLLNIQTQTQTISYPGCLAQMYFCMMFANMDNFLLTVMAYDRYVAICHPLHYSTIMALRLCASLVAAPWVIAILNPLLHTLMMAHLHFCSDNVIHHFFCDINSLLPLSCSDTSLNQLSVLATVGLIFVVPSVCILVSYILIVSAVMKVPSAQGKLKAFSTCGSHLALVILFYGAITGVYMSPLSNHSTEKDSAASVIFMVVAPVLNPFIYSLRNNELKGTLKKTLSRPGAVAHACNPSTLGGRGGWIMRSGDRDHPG
Outline: as §1

OR1F1 = tested on: T3, OR1F1
T3 sequence (whole entry): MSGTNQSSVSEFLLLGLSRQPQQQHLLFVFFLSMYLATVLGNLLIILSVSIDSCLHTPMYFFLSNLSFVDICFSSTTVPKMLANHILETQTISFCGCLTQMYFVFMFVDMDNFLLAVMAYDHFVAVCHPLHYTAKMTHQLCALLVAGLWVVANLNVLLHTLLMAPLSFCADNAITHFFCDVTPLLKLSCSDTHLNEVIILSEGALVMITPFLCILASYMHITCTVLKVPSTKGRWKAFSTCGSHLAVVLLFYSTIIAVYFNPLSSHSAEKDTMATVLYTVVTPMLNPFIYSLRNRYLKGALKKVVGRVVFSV
Outline: as §1

OR1I1 (Homo sapiens) = target: T4, OR1I1 (Homo sapiens) (UniProt O60431)
T4 sequence (whole entry): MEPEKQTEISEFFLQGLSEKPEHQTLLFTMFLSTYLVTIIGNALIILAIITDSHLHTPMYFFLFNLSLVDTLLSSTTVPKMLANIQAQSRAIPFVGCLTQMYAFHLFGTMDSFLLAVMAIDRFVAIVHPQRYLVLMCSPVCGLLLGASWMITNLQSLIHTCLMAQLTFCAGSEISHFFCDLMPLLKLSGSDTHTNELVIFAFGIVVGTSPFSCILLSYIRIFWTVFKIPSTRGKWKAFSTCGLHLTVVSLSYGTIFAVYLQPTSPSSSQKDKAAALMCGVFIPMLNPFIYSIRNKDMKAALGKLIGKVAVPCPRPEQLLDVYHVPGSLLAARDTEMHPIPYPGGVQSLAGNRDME
Outline: as §1

OR1J1 (Homo sapiens) = target: T5, OR1J1 (Homo sapiens) (UniProt Q8NGS3)
T5 sequence (whole entry): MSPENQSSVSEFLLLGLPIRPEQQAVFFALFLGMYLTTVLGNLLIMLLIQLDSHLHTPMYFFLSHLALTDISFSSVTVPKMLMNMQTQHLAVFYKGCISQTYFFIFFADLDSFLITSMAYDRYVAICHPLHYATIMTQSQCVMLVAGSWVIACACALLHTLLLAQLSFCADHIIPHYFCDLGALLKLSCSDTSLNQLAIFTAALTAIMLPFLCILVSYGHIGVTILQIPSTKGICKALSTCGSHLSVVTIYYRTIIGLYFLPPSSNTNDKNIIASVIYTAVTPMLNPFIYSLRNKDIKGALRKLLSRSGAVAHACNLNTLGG
Outline: as §1

OR1J2 (Homo sapiens) = target: T6, OR1J2 (Homo sapiens) (UniProt Q8NGS2)
T6 sequence (whole entry): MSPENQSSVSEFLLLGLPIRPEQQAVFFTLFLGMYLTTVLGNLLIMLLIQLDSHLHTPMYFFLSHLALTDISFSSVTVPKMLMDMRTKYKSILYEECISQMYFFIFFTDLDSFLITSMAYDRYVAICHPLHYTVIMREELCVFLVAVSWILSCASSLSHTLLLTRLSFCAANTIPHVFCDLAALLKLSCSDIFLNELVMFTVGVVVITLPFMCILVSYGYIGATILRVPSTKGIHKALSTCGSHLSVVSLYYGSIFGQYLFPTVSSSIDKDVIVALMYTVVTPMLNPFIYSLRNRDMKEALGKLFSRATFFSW
Outline: as §1

OR1J4 (Homo sapiens) = target: T7, OR1J4 (Homo sapiens) (UniProt Q8NGS1)
T7 sequence (whole entry): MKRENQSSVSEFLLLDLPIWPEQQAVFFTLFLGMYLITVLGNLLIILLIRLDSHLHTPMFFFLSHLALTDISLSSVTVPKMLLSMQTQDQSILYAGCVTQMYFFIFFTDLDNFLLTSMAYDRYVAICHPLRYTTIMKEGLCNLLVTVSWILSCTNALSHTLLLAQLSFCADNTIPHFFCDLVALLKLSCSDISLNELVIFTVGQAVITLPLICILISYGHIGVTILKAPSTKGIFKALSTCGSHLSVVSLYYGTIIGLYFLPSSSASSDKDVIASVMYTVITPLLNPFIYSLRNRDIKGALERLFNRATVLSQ
Outline: as §1

OR1K1 (Homo sapiens) = target: T8, OR1K1 (Homo sapiens) (UniProt Q8NGR3)
T8 sequence (whole entry): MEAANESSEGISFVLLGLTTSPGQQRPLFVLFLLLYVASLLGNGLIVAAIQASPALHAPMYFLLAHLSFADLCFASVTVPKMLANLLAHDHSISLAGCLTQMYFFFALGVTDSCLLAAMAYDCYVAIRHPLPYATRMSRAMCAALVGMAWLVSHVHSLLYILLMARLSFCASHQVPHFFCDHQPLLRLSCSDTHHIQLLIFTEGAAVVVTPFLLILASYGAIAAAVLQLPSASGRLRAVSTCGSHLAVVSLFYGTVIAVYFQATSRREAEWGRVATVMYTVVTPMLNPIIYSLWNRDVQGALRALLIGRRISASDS
Outline: as §1

OR1L1 = tested on: T9, OR1L1
T9 sequence (whole entry): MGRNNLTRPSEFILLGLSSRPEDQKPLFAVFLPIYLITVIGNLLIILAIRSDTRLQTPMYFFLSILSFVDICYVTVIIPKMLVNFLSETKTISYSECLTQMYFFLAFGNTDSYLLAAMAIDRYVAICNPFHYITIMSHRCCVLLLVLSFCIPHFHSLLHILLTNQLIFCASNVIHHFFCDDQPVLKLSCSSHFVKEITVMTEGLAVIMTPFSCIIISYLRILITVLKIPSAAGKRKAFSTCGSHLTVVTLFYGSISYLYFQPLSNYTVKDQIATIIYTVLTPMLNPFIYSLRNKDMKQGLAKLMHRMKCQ
Outline: as §1

OR1L3 (Homo sapiens) = target: T10, OR1L3 (Homo sapiens) (UniProt Q8NH93)
T10 sequence (whole entry): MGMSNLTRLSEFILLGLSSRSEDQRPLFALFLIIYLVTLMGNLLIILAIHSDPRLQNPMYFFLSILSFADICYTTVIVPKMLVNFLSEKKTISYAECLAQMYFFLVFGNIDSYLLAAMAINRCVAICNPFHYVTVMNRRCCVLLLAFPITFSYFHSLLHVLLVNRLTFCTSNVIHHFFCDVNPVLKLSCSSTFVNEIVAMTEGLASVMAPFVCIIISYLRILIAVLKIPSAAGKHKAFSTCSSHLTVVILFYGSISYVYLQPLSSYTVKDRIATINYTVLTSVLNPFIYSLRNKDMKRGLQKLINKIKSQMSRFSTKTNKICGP
Outline: as §1

OR1L4 (Homo sapiens) = target: T11, OR1L4 (Homo sapiens) (UniProt Q8NGR5)
T11 sequence (whole entry): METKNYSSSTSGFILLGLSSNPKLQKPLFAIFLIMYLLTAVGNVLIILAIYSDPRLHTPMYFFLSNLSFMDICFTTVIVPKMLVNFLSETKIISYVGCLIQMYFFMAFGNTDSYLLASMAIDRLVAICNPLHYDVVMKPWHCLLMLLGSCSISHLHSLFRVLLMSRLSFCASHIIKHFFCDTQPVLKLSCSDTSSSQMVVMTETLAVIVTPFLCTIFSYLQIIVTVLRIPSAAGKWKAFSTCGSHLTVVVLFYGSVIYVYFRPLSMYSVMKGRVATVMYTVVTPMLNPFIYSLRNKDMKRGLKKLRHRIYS
Outline: as §1

OR1L4 = tested on: T12, OR1L4
T12 sequence (whole entry): T11 sequence (whole entry) with G234R
Outline: as §1

OR1L6 = tested on: T13, OR1L6
T13 sequence (whole entry): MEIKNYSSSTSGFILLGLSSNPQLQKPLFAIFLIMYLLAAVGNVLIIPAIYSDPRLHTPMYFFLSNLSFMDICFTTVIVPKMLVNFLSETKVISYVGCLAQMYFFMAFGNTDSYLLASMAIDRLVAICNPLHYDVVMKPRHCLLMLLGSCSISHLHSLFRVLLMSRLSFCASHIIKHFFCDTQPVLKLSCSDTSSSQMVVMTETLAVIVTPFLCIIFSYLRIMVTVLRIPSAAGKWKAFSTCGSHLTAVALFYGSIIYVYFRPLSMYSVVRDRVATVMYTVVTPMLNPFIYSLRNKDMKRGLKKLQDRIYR
Outline: as §1

OR1L8 (Homo sapiens) = target: T14, OR1L8 (Homo sapiens) (UniProt Q8NGR8)
T14 sequence (whole entry): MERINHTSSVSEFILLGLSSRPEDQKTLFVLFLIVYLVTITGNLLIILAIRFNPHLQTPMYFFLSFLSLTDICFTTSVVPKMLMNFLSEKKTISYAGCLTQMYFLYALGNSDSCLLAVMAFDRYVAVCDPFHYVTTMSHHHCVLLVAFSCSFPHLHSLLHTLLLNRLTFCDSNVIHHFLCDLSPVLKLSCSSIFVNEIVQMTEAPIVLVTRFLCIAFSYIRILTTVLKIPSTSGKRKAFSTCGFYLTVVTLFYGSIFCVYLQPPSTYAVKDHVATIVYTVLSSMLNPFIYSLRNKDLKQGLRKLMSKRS
Outline: as §1

OR1L8 T27P R211P = tested on: T15, OR1L8 T27P R211P
T15 sequence (whole entry): T14 sequence (whole entry) with T27P, R211P
Outline: as §1

OR1M1 (Homo sapiens) = target: T16, OR1M1 (Homo sapiens) (UniProt Q8NGA1)
T16 sequence (whole entry): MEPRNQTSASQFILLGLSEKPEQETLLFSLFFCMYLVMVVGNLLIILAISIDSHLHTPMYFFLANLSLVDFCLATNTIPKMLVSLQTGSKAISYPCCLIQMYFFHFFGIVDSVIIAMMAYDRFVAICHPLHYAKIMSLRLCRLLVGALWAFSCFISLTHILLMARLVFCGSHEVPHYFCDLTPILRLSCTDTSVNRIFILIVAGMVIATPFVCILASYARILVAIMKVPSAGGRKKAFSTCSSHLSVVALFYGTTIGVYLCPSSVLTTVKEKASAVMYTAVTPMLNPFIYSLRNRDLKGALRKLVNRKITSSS
Outline: as §1

OR1N1 (Homo sapiens) = target: T17, OR1N1 (Homo sapiens) (UniProt Q8NGS0)
T17 sequence (whole entry): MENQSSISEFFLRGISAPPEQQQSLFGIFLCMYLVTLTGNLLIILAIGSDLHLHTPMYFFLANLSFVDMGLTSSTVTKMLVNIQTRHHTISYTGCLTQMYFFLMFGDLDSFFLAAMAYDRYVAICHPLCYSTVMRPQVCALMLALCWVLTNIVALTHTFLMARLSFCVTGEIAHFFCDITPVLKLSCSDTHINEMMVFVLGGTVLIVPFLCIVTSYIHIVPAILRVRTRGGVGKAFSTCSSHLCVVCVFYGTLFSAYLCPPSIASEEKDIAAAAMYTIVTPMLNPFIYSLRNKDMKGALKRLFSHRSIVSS
Outline: as §1

OR1N2 W37R = tested on: T18, OR1N2 W37R
T18 sequence (whole entry): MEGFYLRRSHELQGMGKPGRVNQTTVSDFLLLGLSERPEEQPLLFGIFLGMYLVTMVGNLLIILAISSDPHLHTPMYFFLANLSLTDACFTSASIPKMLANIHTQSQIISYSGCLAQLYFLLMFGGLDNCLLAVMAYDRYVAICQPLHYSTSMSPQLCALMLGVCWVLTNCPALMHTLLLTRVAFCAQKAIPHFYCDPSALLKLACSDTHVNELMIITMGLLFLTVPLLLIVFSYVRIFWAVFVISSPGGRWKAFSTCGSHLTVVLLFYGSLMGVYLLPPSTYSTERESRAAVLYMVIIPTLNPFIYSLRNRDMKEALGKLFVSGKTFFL
Outline: as §1

Measured: odorant receptor agonist call

c1ccc2scnc2c1
active: OR1G1 (Homo sapiens)

CCCC(S)CCOC(C)=O (centres undefined)
inactive: OR1F12P (Homo sapiens) | OR1F1 | OR1G1 (Homo sapiens) | OR1I1 (Homo sapiens) | OR1J1 (Homo sapiens) | OR1J2 (Homo sapiens) | OR1J4 (Homo sapiens) | OR1K1 (Homo sapiens) | OR1L1 | OR1L3 (Homo sapiens) | OR1L4 (Homo sapiens) | OR1L4 | OR1L6 | OR1L8 (Homo sapiens) | OR1L8 T27P R211P | OR1M1 (Homo sapiens) | OR1N1 (Homo sapiens) | OR1N2 W37R
